High-throughput results as filed in PubChem.
Compounds with a hit are over-represented: about 27% of the library has one in this group of screens.
CYP2C19 act = activators of human cytochrome P450 2C19. 96,000 tested, under 10 active. P33261. activation factor at 5 µM. recombinant CYP2C19, luciferin-H EGE luminescence; active compounds read high; 0 = fully inhibited enzyme, 1 = untreated enzyme. AID 1025;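 active means activation factor of at least 2 at 5 µM in the primary screen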;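 further: 0 = wells with 2.5 mM tranylcypromine and 1 = vehicle-only wells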
Target sequence (P33261 whole entry, looked up): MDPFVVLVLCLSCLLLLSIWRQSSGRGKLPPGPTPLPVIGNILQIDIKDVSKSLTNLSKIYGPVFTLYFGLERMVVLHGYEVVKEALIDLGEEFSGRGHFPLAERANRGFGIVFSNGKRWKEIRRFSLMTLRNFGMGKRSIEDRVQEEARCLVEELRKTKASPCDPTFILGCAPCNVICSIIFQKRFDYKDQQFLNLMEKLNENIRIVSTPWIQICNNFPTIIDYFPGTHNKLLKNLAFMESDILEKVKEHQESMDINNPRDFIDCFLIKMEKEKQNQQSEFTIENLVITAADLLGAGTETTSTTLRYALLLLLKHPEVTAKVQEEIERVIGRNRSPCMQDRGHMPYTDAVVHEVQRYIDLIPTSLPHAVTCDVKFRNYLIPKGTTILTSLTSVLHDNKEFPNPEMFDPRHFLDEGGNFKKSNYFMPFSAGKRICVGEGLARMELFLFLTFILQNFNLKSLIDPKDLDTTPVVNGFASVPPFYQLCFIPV
CYP2C9 inhib = blocks human cytochrome P450 2C9 | inhibition, % at 5 µM | CYP2C9 Supersomes, luciferin-H conversion, luminescence | actives 20% (n = 96,000) | P11712;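 active means blocking of liver enzyme CYP2C9 beyond about 50% at 5 µM, limit read from the data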
CYP2C9 act = activators of human CYP2C9 | actives 1.4% (n = 96,000) | recombinant CYP2C9, luciferin-H conversion, luminescence; active compounds read high; factor 1 = untreated enzyme, 0 = blocked | P11712 | AID 1024 | activation factor at 5 µM;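 active means activation factor of 2 or more for CYP2C9 at a 5 µM dose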;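 further: 0 = sulfaphenazole-blocked wells and 1 = vehicle-only wells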
CYP2C19 inh = blocks human cytochrome P450 2C19. actives 21% (n = 96,000). inhibition, % at 5 µM. P33261. AID 778. CYP2C19 Supersomes, luciferin-H EGE luminescence, 30 min;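 active means CYP2C19 inhibition above a set limit at 5 µM in the primary screen, cut at about 50% in these data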;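 further: plate controls were negative control wells for no effect and 2.5 mM tranylcypromine positive control for full effect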
Rev-RRE block = disrupts HIV-1 Rev binding to RRE RNA; P05866; Rev peptide-RRE RNA binding, FRET; inhibition, % at 8 µM; actives 0.79% (n = 97,000); AID 704;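 active means inhibition above the screen-wide mean plus 3 SD, cut at about 35% in these data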;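 further: 0% = median DMSO wells and 100% = median Neomycin B control wells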
Target sequence (P05866 whole entry, looked up): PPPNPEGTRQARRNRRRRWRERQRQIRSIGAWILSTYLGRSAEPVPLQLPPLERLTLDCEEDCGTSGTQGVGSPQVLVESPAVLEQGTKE
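Assay system: Rev peptide and RRE RNA, both fluorescently labelled; times: 5 min preincubation and 15 min binding, 25 °C; detection: FRET, ex 480 nm, em 540 and 671 nm; read-out basis: % inhibition from 671/540 nm acceptor-to-donor ratio, scaled between controls; benchmarks: DMSO low control, neomycin B high control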
Cav32 inh = inhibitors of human Cav3.2 T-type calcium channel; O95180; Cav3.2-expressing cells, Fluo-4 calcium fluorescence FDSS; active compounds read low; B-score at 10 µM; actives 4% (n = 100,000); AID 449739;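 active means single-dose well whose peak fluorescence ratio is a statistical outlier from its plate by either plate-standardised score or position-corrected B-score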
Active calls of the source: *; x = no result given; [ ] = remark or other dose.

SMILES | CYP2C19 act | CYP2C9 inhib | CYP2C9 act | CYP2C19 inh | Rev-RRE block | Cav32 inh
O=C(Cn1nc(-c2ccccc2F)ccc1=O)NCc1ccc2c(c1)OCO2 | 0.3 | 56* | 0.4 | 72* | 1 | -0.18
CCOc1ccc(C2C(C#N)=C(N)Oc3cc(C)n(CCN4CCOCC4)c(=O)c32)cc1OCC (stereo unspecified) | 1.1 | 16 | 0.8 | -6 | x | 0.64
COc1cccc(C(=O)NCCC2=CCCCC2)c1OC | 0 | 29 | 0.7 | 100* | 3 | -0.0054
Cn1nc(-c2ccc(N3CCOCC3)c(NS(=O)(=O)c3ccccc3)c2)c2ccccc2c1=O | 0.5 | 16 | 0.8 | 53* | 1 | 0.23
CCN(CC)S(=O)(=O)c1ccc(S(=O)(=O)N(CC(=O)Nc2ccccc2)CC2CCCO2)cc1 (stereo unspecified) | x | x | x | x | 3 | -1.2
Cc1[nH]n(-c2ccc([N+](=O)[O-])cc2)c(=O)c1N=Nc1nc2ccccc2s1 | x | x | x | x | 1 | x
O=C(NCCc1ccccc1)c1ccc(Cl)nc1 | x | x | x | x | 7 | -0.12
C=CCn1c(SCC(=O)OCC)nc2cc(C(=O)NCc3ccco3)ccc2c1=O | 0.8 | 54* | 0.5 | 23 | 8 | x
CCC(OC(=O)CCc1nc2ccccc2[nH]c1=O)C(=O)c1ccccc1 (stereo unspecified) | 0 | 79* | 0.2 | 99* | 15 | -0.77
COC(=O)c1sc(S(=O)(=O)N2CCC(C(=O)O)CC2)c(C(=O)OC)c1C | 1 | 3 | 1 | 3 | 6 | 0.29
O=C(NCc1cccs1)C1CCC(CNS(=O)(=O)c2ccc(Br)s2)CC1 (stereo unspecified) | 0.9 | 13 | 0.9 | 11 | 2 | -2.9
O=CNc1ccc(S(=O)(=O)NCc2ccccc2)cc1 | 0.1 | -78 | 1.8 | 90* | 3 | 0.45
CC(=O)Nc1cccc(Cn2cccn2)c1 | 0.9 | 9 | 0.9 | 10 | 12 | 0.096
CCOC(=O)c1ccc(NC(=O)CN2C(=O)C(=O)N(CC(C)C)C2=O)cc1 | 0.9 | -4 | 1 | 7 | 7 | -0.5
CCOc1ccc(-c2csc(N)c2C(=O)OC)cc1 | 0.3 | 71* | 0.3 | 66* | 0 | -1.3
COc1ccc(C(=O)Nc2ccc(Cl)cc2C(=O)NCc2ccco2)cc1OC | 0.7 | 63* | 0.4 | 29 | 2 | -1.5
O=C(CCSc1ccccc1)Nc1ccc(OCc2ccccc2)cc1 | 1 | 6 | 0.9 | -5 | 3 | -0.29
Cc1nc2ccccc2n1CCC(=O)Nc1cccc(F)c1 | 0.8 | 18 | 0.8 | 21 | 4 | x
COC(=O)c1cc(Br)c(=O)n(CCc2ccccc2)c1 | 0.4 | 14 | 0.9 | 62* | 2 | 0.096
O=C(CSc1nnc(-c2ccco2)o1)c1ccccc1 | 0.9 | 14 | 0.9 | 6 | 11 | -0.69
COC(=O)c1ccccc1NC(=O)c1cccs1 | 1 | -26 | 1.3 | -1 | 2 | x
CC1CCN(C(=O)CSc2nc3ccccc3[nH]2)CC1 | 0.3 | 25 | 0.8 | 74* | x | -0.17
CC(C)CCNC(=O)CN(C(=O)CCC(=O)Nc1ccccn1)c1ccc2c(c1)OCCO2 | x | x | x | x | 10 | -1.1
Cc1ccc2nc3c(cc2c1)c(NC(=O)c1cccnc1)nn3C | 0.6 | 58* | 0.4 | 40 | 9 | x
Cc1nc2ccccc2n1CCc1nc2c3ccccc3nc(SCC#N)n2n1 | 0.8 | 1 | 1 | 17 | 3 | x
SMILES | CYP2C19 act | CYP2C9 inhib | CYP2C9 act | CYP2C19 inh | Rev-RRE block | Cav32 inh
CC(=O)c1ccc(NC(=O)c2ccc3nc(-c4ccco4)c(-c4ccco4)nc3c2)cc1 | 0.9 | 27 | 0.7 | 6 | -42 | -0.17
C=CCn1c(SC/C=C/c2ccccc2)nnc1-c1sc(N)nc1C | 0.6 | 38 | 0.6 | 41 | 7 | -0.034
Cc1nc(Oc2ccc(Cl)cc2)c2oc3ccccc3c2n1 | 1 | -1 | 1 | 0 | 5 | 0.84
COc1ccc(-c2noc(-c3ccccc3C(=O)NCc3ccco3)n2)cc1OC | 0.7 | 21 | 0.8 | 31 | 3 | x
CN(C)S(=O)(=O)c1cccc(N=c2scc(-c3ccc4c(c3)NC(=O)CO4)n2CC2CCCO2)c1 (stereo unspecified) | 0.5 | 50* | 0.5 | 46 | 10 | x
O=C(c1ccccc1)c1ccc(OCC(O)CN2CCN(S(=O)(=O)N3CCCCC3)CC2)cc1 (stereo unspecified) | 0.1 | 98* | 0 | 85* | 10 | -1.9
COc1ccc(C(=O)OC(C(=O)c2ccc(C)cc2)c2ccccc2)cc1 (stereo unspecified) | 0.7 | 57* | 0.4 | 34 | 9 | -0.96
Cc1cc(C)c2c(N)c(S(=O)(=O)c3ccccc3)sc2n1 | 0.4 | -196 | 3* | 56* | 6 | -0.057
O=C(NCC1CCCO1)c1ccccc1NC(=O)c1cccc2ccccc12 (stereo unspecified) | 1 | 42 | 0.6 | 3 | 3 | 0.38
COC(=O)CSC1=C(C#N)C(c2ccc(F)cc2)CC(=O)N1 (stereo unspecified) | 0.3 | 90* | 0.1 | 72* | 0 | -0.095
CCCCNc1nc(-c2ccccc2)nc(-n2ccnc2)n1 | 0.1 | 85* | 0.1 | 86* | 9 | -1.2
COc1ccccc1CNC(=O)CN(C)CC(=O)Nc1cccc(F)c1 | 0.1 | 85* | 0.2 | 92* | 4 | 2.4
CCN(CC)S(=O)(=O)c1ccc2c(c1)nc(SCc1nc3ccsc3c(=O)[nH]1)n2CC | 0.8 | 69* | 0.3 | 22 | -2 | 1.9
Cc1ccnc(N2CCN(c3c4c(c(C#N)c5nc6ccccc6n35)CCC4)CC2)c1 | x | x | x | x | 11 | x
COc1cc(C(N)=O)ccc1OCc1ccccc1 | 1 | 28 | 0.7 | 4 | 4 | 1.2
CN(CC(CC(=O)Nc1nncs1)c1ccccc1)S(=O)(=O)c1ccccc1 (stereo unspecified) | 0.1 | 54* | 0.5 | 90* | 5 | -2.4
COc1cccc(N2C(=O)Nc3ccccc3C2(O)C(=O)NCc2ccc3c(c2)OCO3)c1 (stereo unspecified) | 0.4 | 9 | 0.9 | 61* | x | -0.76
CC(=O)c1ccc(O)c(CC=C(C)C)c1 | x | x | x | x | x | -0.71
Cc1cccc2cc(CN(Cc3cccnc3)C(=O)c3ccccc3F)c(Cl)nc12 | 0.3 | 55* | 0.4 | 68* | 7 | -0.25
N#Cc1cc(-c2ccccc2)oc1NC(=O)c1ccco1 | 1.1 | 32 | 0.7 | -9 | 8 | 1.1
O=C(NCCc1ccccc1F)C1CCCN1S(=O)(=O)c1ccc2ccccc2c1 (stereo unspecified) | x | x | x | x | 7 | -1.9
CCOC(=O)c1c(NC(=O)CSc2nnc(-c3c[nH]c4ccccc34)n2C)sc2c1CCCC2 | x | x | x | x | x | -2.1
